Compound activity: PubChem, several laboratories
ADAM10 inh = human ADAM10 inhibitors, primary screen, biochemical, QFRET, HTS | Disintegrin and metalloproteinase domain-containing protein 10 (Homo sapiens), O14672 | recombinant ADAM10, EDANS/DABCYL FRET peptide cleavage, 3 h | inhibition, % at 7 µM | actives 0.62% (n = 370,000) | AID 720582, 2013;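 active means inhibition above a per-campaign cutoff equal to the mean of compounds falling between control-based bounds plus 3 SD, cut at about 20% in these data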
Target sequence (O14672 214-748 limits assumed): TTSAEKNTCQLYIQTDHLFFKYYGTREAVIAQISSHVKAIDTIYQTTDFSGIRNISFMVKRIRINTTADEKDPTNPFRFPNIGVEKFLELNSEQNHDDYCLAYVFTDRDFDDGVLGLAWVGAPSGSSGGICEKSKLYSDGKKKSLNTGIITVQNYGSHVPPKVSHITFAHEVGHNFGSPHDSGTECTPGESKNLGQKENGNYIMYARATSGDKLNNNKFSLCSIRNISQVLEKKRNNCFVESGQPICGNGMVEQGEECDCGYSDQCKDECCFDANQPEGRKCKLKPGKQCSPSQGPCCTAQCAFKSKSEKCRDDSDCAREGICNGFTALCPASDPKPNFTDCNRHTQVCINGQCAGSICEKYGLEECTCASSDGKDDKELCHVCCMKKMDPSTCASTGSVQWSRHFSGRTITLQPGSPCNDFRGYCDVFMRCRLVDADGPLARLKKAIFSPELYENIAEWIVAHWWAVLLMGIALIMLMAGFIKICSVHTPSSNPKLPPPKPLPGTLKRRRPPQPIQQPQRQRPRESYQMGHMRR
DDE Tn6 FP inh = inhibitors of Tn6 peptide binding to fibrin DD(E), primary screen, biochemical, fluorescence polarization, human fibrin, Tn6 probe; Fibrinogen beta chain (Homo sapiens), P02675; inhibition, % at 8.3 µM; AID 720509, 2013; actives 0.21% (n = 370,000); Fibrin DD(E) TRITC-Tn6 fluorescence polarization displacement;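 active means inhibition above a per-campaign cutoff: mean of compounds within control limits plus 3 SD, cut at about 15% in these data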
ADAM17 inh = ADAM17 inhibitors, primary screen, biochemical, QFRET. actives 0.83% (n = 370,000). AID 720648, 2013. Disintegrin and metalloproteinase domain-containing protein 17 (Homo sapiens), P78536. inhibition, % at 6.95 µM. recombinant ADAM17, EDANS/DABCYL FRET peptide cleavage;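 active means inhibition above the mean of compounds lying between control limits plus 3 SD, set per campaign, cut at about 8.5% in these data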
Tn7 DDE FP = inhibitors of Tn7 peptide binding to fibrin DD(E), primary screen, biochemical, fluorescence polarization, human fibrin, Tn7 probe. Fibrinogen beta chain (Homo sapiens), P02675. FP displacement of FITC-Tn7 peptide from fibrin DD(E); 0% = median of compound wells per plate. inhibition, % at 8.3 µM. actives 0.13% (n = 370,000). AID 720508, 2013;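 active means inhibition above the mean of compounds falling within the control limits plus 3 SD of them, cut at about 14% in these data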
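Assay system: Human clot-derived fibrin DD(E) complex | Buffer or medium: Tris/NaCl/CaCl2 buffer, pH 7.8 | Repeats: One replicate per compound | Benchmarks: Aha-Tn7 high control | Measure: % inhibition scaled between sample-field median and high-control FP | Schedule: 10 min plus 3 h, room temperature | Signal: Fluorescence polarization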
MT1-MMP act inh = blockers of MT1-MMP proenzyme processing, primary screen, HT1080 RFP-PRO-GFP cells, GFP/RFP fluorescence | Matrix metalloproteinase-14 (Homo sapiens), P50281 | actives 0.061% (n = 360,000) | AID 651647, 2012 | GFP/RFP ratio change, % at 20 µM | GFP/RFP ratio fluorescence, overnight; percent of plate control window, DMSO zero;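 active means GFP/RFP ratio change of at least 30% with cell ATP level not reduced by more than half and red fluorescence within 50% of control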
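Assay system: HT1080 RFP-PRO-GFP cells. Benchmarks: DMSO vehicle wells and RFP-L50D-GFP reporter cell wells. Times: overnight cell settling, then overnight compound exposure, 37 °C, 5% CO2. Compound: 20 µM single dose, 1% DMSO. Read-out basis: GFP/RFP fluorescence ratio.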
ADAM10 confirm = human ADAM10 inhibitors, confirmation, biochemical, QFRET, triplicate | inhibition, % at 6.95 µM | actives 1% (n = 2,100) | ADAM10 QFRET peptide cleavage, EDANS fluorescence | shares compounds with ADAM10 inh;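 active means inhibition above about 20% chosen separately for each screening run, limit read from the data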
ADAM17 ctr = ADAM17 inhibitors, counter-screen for ADAM10 exosite inhibitor project, biochemical, QFRET, high throughput; shares compounds with ADAM10 inh; ADAM17 QFRET peptide cleavage, EDANS fluorescence; inhibition, % at 6.95 µM; actives 0.5% (n = 2,100); AID 743214, 2013;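 active means mean triplicate inhibition above the solvent-only control wells' mean plus 3 SD, cut at about 12% in these data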
ADAM10 ctr = ADAM10 inhibitors, counter-screen for ADAM17 exosite inhibitor project, biochemical, FRET, human ADAM10. shares compounds with ADAM17 inh. recombinant ADAM10, EDANS/DABCYL FRET peptide cleavage, 3 h. inhibition, % at 6.95 µM. actives 47% (n = 2,900). AID 743256, 2014;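 active means mean inhibition over the triplicate runs exceeds the activity threshold set in the earlier primary screen, cut at about 20% in these data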
ADAM17 confirm = ADAM17 inhibitors, hit retest, confirmation, biochemical, QFRET peptide cleavage. shares compounds with ADAM17 inh. recombinant ADAM17, EDANS/DABCYL QFRET peptide cleavage. inhibition, % at 6.95 µM. actives 65% (n = 2,900). AID 743257, 2014;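 active means mean inhibition across replicates above the hit cutoff set in the primary screen, cut at about 8.5% in these data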
Large screens that a line does not name were inactive (follow-up assays come after a bar, where shown). An excerpt weighted towards active compounds, which were near 1.6% of everything screened.

COc1ccc(C(CCOC(=O)Oc2ccccc2)c2cc(OC)cc(OC)c2)cc1 (configuration not stated)	none (no result: MT1-MMP act inh)
Cc1cccc(C)c1N(CC(=O)Nc1cc(Cl)ccc1Oc1ccccc1)S(C)(=O)=O	ADAM10 inh 30, ADAM17 inh 8.8 | ADAM10 confirm inactive | ADAM17 ctr inactive | ADAM10 ctr 26 | ADAM17 confirm 16
COc1ccc2c(c1)Sc1ccc(Cl)cc1N2	none (no result: MT1-MMP act inh)
C/C(CC(=O)Nc1ccc(Cl)c(Cl)c1)=N\NC(=O)Cc1ccccc1	none
CCOC(=O)c1cc(-c2ccccc2C)nn1CC1CC(c2ccc(OC)cc2)=NO1 (configuration not stated)	ADAM10 inh 21, ADAM17 inh 10 | ADAM10 confirm inactive | ADAM17 ctr inactive | ADAM10 ctr inactive | ADAM17 confirm 10
CCc1ccc(C2c3[nH]c4ccccc4c3CCN2C(=O)c2cc(C)nn2C)cc1 (configuration not stated)	ADAM10 inh 23, ADAM17 inh 13 | ADAM10 confirm inactive | ADAM17 ctr inactive | ADAM10 ctr inactive | ADAM17 confirm 10
Cc1cc(O)c(-c2n[nH]c3c2C(c2cccc(O)c2)N(Cc2cccnc2)C3=O)cc1Cl (configuration not stated)	ADAM10 inh 22, ADAM17 inh 9.6 | ADAM10 confirm inactive | ADAM17 ctr inactive | ADAM10 ctr inactive | ADAM17 confirm inactive
Cc1ccc(S(=O)(=O)c2nnn3c2nc(N2CCC(C(N)=O)CC2)c2ccccc23)cc1	none
CCCCOCC1CN(Cc2ccccc2OC)S(=O)(=O)c2cc(Cl)ccc2O1 (configuration not stated)	none (no result: MT1-MMP act inh)
C=CC[C@@H](CC(=O)N(CCO)Cc1ccccc1)C(=O)NC[C@H](OC(=O)[C@@H](CC=C)Cc1ccc(F)cc1)c1ccccc1	ADAM10 inh 26, ADAM17 inh 13 | ADAM10 confirm inactive | ADAM17 ctr inactive | ADAM10 ctr 34 | ADAM17 confirm 19
COc1ccc(C)cc1NC(=O)C(Sc1nnc(-c2ccncc2)n1-c1ccc(Cl)cc1)c1ccccc1 (configuration not stated)	ADAM10 inh 25, ADAM17 inh 11 | ADAM10 confirm inactive | ADAM17 ctr inactive | ADAM10 ctr 31 | ADAM17 confirm 22
COc1cc(CNc2cccc3c2S(=O)(=O)N([C@H](C)c2ccccc2)C[C@@H](COCc2ccccc2)O3)cc(OC)c1OC	none (no result: MT1-MMP act inh)
COc1ccc(Cl)c(NC(=O)C/C(C)=N/NC(=O)CCc2ccccc2)c1	ADAM10 inh 25, ADAM17 inh 11 | ADAM10 confirm inactive | ADAM17 ctr inactive | ADAM10 ctr inactive | ADAM17 confirm inactive
COC(=O)CN1C(=S)N(Cc2ccccc2)C(=O)C1CC(=O)Nc1ccc(Br)cc1 (configuration not stated)	ADAM10 inh 23, ADAM17 inh 12 | ADAM10 confirm inactive | ADAM17 ctr inactive | ADAM10 ctr 27 | ADAM17 confirm 13
CC(C)(C)c1ccc(/C=N/OCC(=O)NCc2ccc(F)cc2)cc1	ADAM10 inh 28, ADAM17 inh 13 | ADAM10 confirm inactive | ADAM17 ctr inactive | ADAM10 ctr 22 | ADAM17 confirm 11
NC(Cc1ccc(O)cc1)C(=O)NN=Cc1ccccc1O (configuration not stated)	none (no result: MT1-MMP act inh)
COc1ccc2cc(-c3cccc4[nH]cc(C)c34)ccc2c1	none (no result: MT1-MMP act inh)
CC(C)(C)OC(=O)N1CCCC(C(=O)Nc2cccc(C(=O)NCCCCc3ccccc3)c2)C1 (configuration not stated)	ADAM10 inh 22, ADAM17 inh 13 | ADAM10 confirm inactive | ADAM17 ctr inactive | ADAM10 ctr inactive | ADAM17 confirm 12
CCn1cc([N+](=O)[O-])c(C(=O)N2N=C(c3ccc4ccccc4c3)CC2c2ccccc2O)n1 (configuration not stated)	ADAM10 inh 24, ADAM17 inh 9.1 | ADAM10 confirm inactive | ADAM17 ctr inactive | ADAM10 ctr 33 | ADAM17 confirm 18
CC(C)(C)OC(=O)NCCCC[C@H](NC(=O)c1nc[nH]c1C(=O)N[C@@H](CCCCNC(=O)OC(C)(C)C)C(=O)OC(C)(C)C)C(=O)OC(C)(C)C	none
COC(=O)[C@]12C[C@H](CC(=O)N3CCCC3)C(=O)N(CCc3ccc(OC)c(OC)c3)C1=C[C@H](C1CCCC1)O[C@@H]2C	none (no result: MT1-MMP act inh)
O=S(=O)(Nc1ccccc1)c1ccc(Oc2ncc(C(F)(F)F)cc2Cl)cc1	ADAM10 inh 29, ADAM17 inh 12 | ADAM10 confirm inactive | ADAM17 ctr inactive | ADAM10 ctr 35 | ADAM17 confirm 19
COC(=O)[C@]12C[C@H](CC(=O)N3CCCC3)C(=O)N(CCc3ccc(OC)c(OC)c3)C1=C[C@H](C(C)(C)C)O[C@@H]2C	none (no result: MT1-MMP act inh)
C[C@H](NC(=O)c1nc[nH]c1C(=O)N[C@@H](CCCCNC(=O)OC(C)(C)C)C(=O)OC(C)(C)C)C(=O)OCc1ccccc1	ADAM10 inh 29, ADAM17 inh 15 | ADAM10 confirm inactive | ADAM17 ctr inactive | ADAM10 ctr 42 | ADAM17 confirm 23
CN(CCO)C(=O)c1nc[nH]c1C(=O)N1CCN(c2ccccc2)CC1	none (no result: MT1-MMP act inh)
Cc1cc(C)n(-c2nc3ccccc3c(=O)n2OCC(=O)N(C)C)n1	none
COCc1cc(N2CCN(C(=O)OC(C)(C)C)C[C@@H]2C)ccc1N1CC[C@H](O)C1	none (no result: MT1-MMP act inh)
Cc1ccc(-n2cc(-c3ccccc3)c3c(=O)[nH]cnc32)cc1	none
